A selection: hits, their analogues and other compounds. The true share with any hit is near 2.2%.
DENV2 CPE = protects cells from dengue virus 2 cytopathic effect | 350,000 tested, 1.7% active | CPE inhibition, % at 9.99 µM | DENV2-infected cells, cytopathic effect rescue, plate reader; in the data active = CPE inhibition above about 20%, passing the limit was not always enough; inconclusive = no clear call, values can overlap the other calls; tested in BHK-21 cells
Statin myotox sup = protects C2C12 myotubes from simvastatin toxicity. ATP luminescence, 48 h; scaled: DMSO 0, geranylgeraniol control 100. rescue of ATP level, % at 7.49 µM. 330,000 tested, 0.78% active. AID 602340;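 active = mean ATP rescue above about 67%, or every replicate alone reaching that limit, limit read from the data, passing the limit was not always enough; inconclusive = no clear call, values can overlap the other calls; inactive = mean under the limit and some replicate under it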;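 also: myotubes were challenged with 10 µM simvastatin during compound exposure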
E-selectin induc = E-selectin induction on HUVECs; 260,000 tested, 0.37% active; activation, % at 7.58 µM; HUVEC E-selectin immunofluorescence imaging; normalized: neutral wells 0, TNF-alpha wells 100; P16581;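 active = mean E-selectin-positive cell signal at least 10% of the positive control, reached in at least 60% of replicates, without over 20% cell loss; inconclusive = no rule given, readout overlaps actives, possibly toxicity-flagged; inactive = the rest, including those meeting only one limit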
Target sequence (P16581 whole entry, looked up): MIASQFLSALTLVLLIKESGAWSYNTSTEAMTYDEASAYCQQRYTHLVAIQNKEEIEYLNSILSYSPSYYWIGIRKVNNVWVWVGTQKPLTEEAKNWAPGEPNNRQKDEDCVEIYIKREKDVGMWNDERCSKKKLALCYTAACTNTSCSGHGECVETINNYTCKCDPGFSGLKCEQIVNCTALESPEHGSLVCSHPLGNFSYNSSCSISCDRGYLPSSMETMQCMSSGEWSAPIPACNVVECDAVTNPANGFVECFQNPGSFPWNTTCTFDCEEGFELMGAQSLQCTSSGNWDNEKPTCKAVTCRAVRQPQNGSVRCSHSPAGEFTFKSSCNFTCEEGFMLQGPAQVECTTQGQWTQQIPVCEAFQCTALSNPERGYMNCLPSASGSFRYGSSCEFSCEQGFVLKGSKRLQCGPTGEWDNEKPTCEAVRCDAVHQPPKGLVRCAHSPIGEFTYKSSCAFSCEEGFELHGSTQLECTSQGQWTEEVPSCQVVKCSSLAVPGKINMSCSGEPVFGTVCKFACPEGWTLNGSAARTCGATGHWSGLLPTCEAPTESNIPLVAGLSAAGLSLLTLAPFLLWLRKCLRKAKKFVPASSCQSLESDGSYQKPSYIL
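Test system – human umbilical vein endothelial cells (HUVEC), E-selectin induction · Input – 3,000 HUVEC seeded per well · Buffer or medium – EGM-2, gelatin · Compound dosing – single-point compound dose · Detection – immunofluorescence imaging · Measure – percent E-selectin-positive cells · Controls – TNF-alpha high, DMSO low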
Numbers stand for hits; i = inactive; ? = inconclusive; nt = not tested or not shown.

SMILES	DENV2 CPE	Statin myotox sup	E-selectin induc
COc1ccc2c3c(n(C)c2c1)[C@H](CO)NCC31CN(Cc2ccccc2F)C1	i	nt	i
COCC(=O)Nc1ccc2c(c1)C(=O)N(C)[C@H]1CC[C@H](CC(=O)Nc3ccccc3)O[C@@H]1CO2	i	i	i
COc1ccc(NS(=O)(=O)c2cccc(Cl)c2Cl)cc1S(=O)(=O)N1CCCCC1	i	nt	133.8
CC(C)NC(=O)Nc1ccc2c(c1)C(=O)N([C@@H](C)CO)C[C@H](C)[C@H](CN(C)Cc1ccc(Cl)c(Cl)c1)OCCCC[C@@H](C)O2	i	nt	nt
Cc1cc2cc(CNC(=O)c3ccc(S(=O)(=O)N4CCCCC4)cc3)ccc2n1C	i	i	82.5
COc1ccc(-n2ccc(=O)c(C(=O)O)n2)cc1	i	i	nt
COCC(=O)N(C)C[C@H]1Oc2ncc(C#C[C@@H](C)O)cc2C(=O)N([C@@H](C)CO)C[C@H]1C	i	i	i
C/C=C/c1ccc([C@H]2[C@H]3CN(Cc4ccccc4)CC(=O)N3[C@H]2CO)cc1	i	nt	i
O=C(Nc1ccc(F)cc1)N[C@@H]1C=C[C@H](CC(=O)N2CCCCC2)O[C@@H]1CO	i	i	i
C[C@H]1CN([C@@H](C)CO)C(=O)Cc2cc(NC(=O)Nc3cccc4ccccc34)ccc2O[C@@H]1CN(C)C(=O)Nc1ccccc1	i	i	i
C[C@@H]1CN([C@H](C)CO)C(=O)c2cc(NS(=O)(=O)c3cn(C)cn3)ccc2O[C@@H](C)CCCCO[C@@H]1CN(C)C(=O)c1ccncc1	i	nt	i
C[C@@H](NC(=O)[C@@H]1[C@@H](CO)[C@@H]2Cn3c(cccc3=O)[C@@H]2N1Cc1ccncc1)c1ccccc1	?	i	i
C[C@@H]1CN([C@@H](C)CO)C(=O)Cc2cc(NC(=O)Cn3cnnn3)ccc2O[C@H]1CN(C)Cc1ccc(-c2ccccc2)cc1	i	i	i
C[C@H](CO)N1C[C@H](C)[C@H](CN(C)CC2CCCCC2)OCCCC[C@H](C)Oc2ccc(NC(=O)Nc3ccc(F)cc3)cc2C1=O	25	nt	i
CO[C@@H]1CN(C)C(=O)c2ccc(NC(=O)c3ccc4c(c3)OCO4)cc2OC[C@@H](C)N(CC2CC2)C[C@@H]1C	i	i	i
COc1ccc2c3c([nH]c2c1)[C@@H](CO)N(C(=O)Nc1ccc(F)cc1)CC31CCN(C(=O)Nc2ccccc2)CC1	i	nt	i
CCC(=O)N1CC[C@@H]2[C@@H](CO)N(C)c3ccc(-c4ccc(C#N)cc4)cc3[C@@H]21	i	i	i
CC(=O)Nc1ccc(NC(=O)CSc2ncc(C(=O)Nc3ccc(F)cc3)c(=O)n2C)cc1	30	nt	nt
O=C(N[C@@H]1CC[C@H](CCNS(=O)(=O)c2ccc(F)cc2)O[C@H]1CO)C1CCCC1	i	i	i
Cc1cccc(C)c1OCC(O)CN1CCN(c2ccccn2)CC1 (configuration not stated)	nt	nt	i
CN1[C@@H]2c3ccc(/C=C/c4ccccc4)c(=O)n3C[C@H]1[C@H](CO)[C@H]2C(=O)NC1CCCC1	i	nt	i
CCOC(=O)C1=C(CS(=O)(=O)c2ccccc2)NC(=O)NC1c1ccc(OC)c(OC)c1 (configuration not stated)	i	i	i
Cc1ccc(S(=O)(=O)Nc2ccc3c(c2)C(=O)N([C@H](C)CO)C[C@H](C)[C@@H](CN(C)C(=O)Nc2ccc(C(F)(F)F)cc2)OCCCC[C@@H](C)O3)cc1	i	nt	i
COc1ccc(NC(=O)c2cc(S(=O)(=O)N3CCCC3)c[nH]2)cc1	?	i	i
COc1cccc(S(=O)(=O)N(C)C[C@@H]2Oc3ncc(C#CC(C)C)cc3C(=O)N([C@@H](C)CO)C[C@@H]2C)c1	i	i	i
SMILES	DENV2 CPE	Statin myotox sup	E-selectin induc
CO[C@H]1CN(C)C(=O)c2ccc(NS(C)(=O)=O)cc2OC[C@H](C)N(C(=O)C2CCCCC2)C[C@@H]1C	i	i	i
O=C(OCCOc1ccccc1)c1cc(S(=O)(=O)N2CCOCC2)ccc1Cl	i	i	i
Oc1c(Cl)cc(Cl)cc1/C=N/c1nccs1	nt	i	nt
CC(=O)N(C)C[C@H]1Oc2cc(C#CC3CC3)ccc2S(=O)(=O)N([C@@H](C)CO)C[C@@H]1C	nt	i	i
COC(=O)[C@@]1(Sc2ccc(C)cc2)CC(=O)N[C@@H]1c1ccccc1	i	nt	i
Cc1cc(Cl)ccc1OC(C)C(=O)Nc1ccccc1N1CCOCC1 (configuration not stated)	nt	94	i
C[C@@H]1CCCCO[C@H](CN(C)CC2CCCCC2)[C@@H](C)CN([C@H](C)CO)C(=O)c2cc(NC(=O)Nc3ccccc3)ccc2O1	21	nt	i
Cc1ccc(S(=O)(=O)N(C)C[C@@H]2Oc3ncc(C#Cc4cccc(F)c4)cc3C(=O)N([C@H](C)CO)C[C@@H]2C)cc1	i	99.9	i
COc1ccc(S(=O)(=O)N2CCN(c3ccccc3OC)CC2)cc1	i	i	nt
CC(=O)Nc1ccc2c(c1)C(=O)N(C)[C@@H]1CC[C@@H](CC(=O)N3CCc4ccccc4C3)O[C@@H]1CO2	i	i	i
CCCCCCCNC(=O)C1(CC2CC(c3ccccc3)=NO2)CCN(C(=O)c2ccccc2)CC1 (configuration not stated)	24	i	i
COCCN(C[C@@H]1N[C@@H](CO)[C@H]1c1ccc(-c2ccc(F)cc2)cc1)C(C)=O	i	i	i
C/C=C/c1ccc([C@H]2[C@@H](CO)N(CC3CC3)[C@@H]2CNC(=O)NC(C)C)cc1	24.3	nt	i
NC(=O)C1CCN(C(=O)C2(NC(=O)Nc3cccc(F)c3)CCCCC2)CC1	44.8	i	nt
O=C(CSc1nnc(NC(=O)c2ccccc2F)s1)NC1CCCC1	i	i	nt
C[C@H](CO)N1C[C@H](C)[C@H](CN(C)C(=O)Nc2ccc(-c3ccccc3)cc2)OCc2ccccc2-c2c(n(C)c3ccccc23)C1=O	88	nt	i
O=C(C[C@@H]1C[C@@H]2c3cc(NS(=O)(=O)c4ccc(F)cc4)ccc3O[C@@H]2[C@H](CO)O1)NCCc1ccccc1	58	i	i
Cc1[nH]nc2c1C(c1ccco1)C(C#N)=C(N)O2 (configuration not stated)	i	i	114
Cc1ccc(S(=O)(=O)Nc2ccc3c(c2)CC(=O)N([C@@H](C)CO)C[C@@H](C)[C@H](CN(C)Cc2ccc(C(F)(F)F)cc2)O3)cc1	nt	69	i
CC=Cc1ccc2n(c1=O)C[C@H]1[C@H](CO)[C@@H](C(=O)N3CCc4ccccc4C3)N(C(=O)C3CC3)[C@@H]21 (mixture of isomers)	i	i	i
COC(=O)C1=C(C)N(Cc2ccccc2C(F)(F)F)C(=NCc2ccccc2)NC1c1ccc(C(F)(F)F)cc1 (configuration not stated)	i	nt	i
Cc1ccc(Cn2c(C)c3cnn(CC(=O)NC4CCCC4)c(=O)c3c2C)cc1	i	i	i
O=C(Nc1ccccc1F)N1CCCCN2[C@H](CO)[C@@H](c3ccc(C#Cc4ccccc4)cc3)[C@@H]2C1	21	nt	i
CCC(=O)Nc1ccc2c(c1)OC[C@H](C)N(C(=O)c1ccccn1)C[C@H](C)[C@H](OC)CN(C)C2=O	34	nt	i
CCn1c(SCC(=O)c2ccc(Br)cc2)nnc1C(C)NC(=O)Cc1ccc(OC)cc1 (configuration not stated)	nt	i	nt
CC(=O)N1CC(=O)N2[C@@H](CO)[C@H](c3ccc(C#CC(C)C)cc3)[C@@H]2C1	i	nt	i
O=C(Nc1ccc(F)cc1)Nc1ccc2c(c1)[C@H]1C[C@H](CC(=O)N3CCOCC3)O[C@H](CO)[C@H]1O2	i	i	i
COc1ccc(S(=O)(=O)N(C)C[C@H]2OCCCC[C@@H](C)Oc3ccc(NC(=O)Nc4c(C)noc4C)cc3C(=O)N([C@@H](C)CO)C[C@@H]2C)cc1	nt	i	i
CCOCCN1CCN(c2c(CC)c(C)nc3cc(-c4cc(OC)cc(OC)c4)nn23)CC1	nt	98.9	nt
O=C(O)C1=C[C@@H](c2ccc(C(F)(F)F)cc2)C[C@@H](OCCCCO)O1	i	i	i

Bioassay records deposited in PubChem by Broad Institute.
